Experiments:
IEC-6 = assay: Cytotoxicity against rat IEC-6 cells assessed as reduction in cell viability after 3 days by CellTiter-Glo assay; format: cell-based; settings: IEC-6, 72 h
Summary of the method: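 Rat intestinal epithelial IEC-6 cells; viability read by CellTiter-Glo ATP luminescence.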

[1] = Intrinsic clearance in rat liver microsomes; format: ADME, microsome; settings: read-out: CLH
[2] = Fraction unbound in rat plasma; format: ADME, cell-free
Summary of the method: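 Unbound fraction measured in rat plasma.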

80S Ribosome = assay: Binding affinity to 80S ribosome in human HuH7 cells assessed as inhibition of PCSK9 mRNA translation after overnight incubation by ELISA; format: cell-based; settings: huh-7
Summary of the method: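 Huh7 cells kept in high-glucose DMEM, 10% BSA-free FBS, 2 mM L-glutamine, pen/strep at 37 °C, 5% CO2. Plated 7,500/well with compound or vehicle and incubated overnight (16-20 h). Secreted PCSK9 in the medium read by AlphaLISA: two antibodies to different mature-PCSK9 epitopes, biotinylated antibody 3 nM final, acceptor beads 10 µg/mL, 0.5 h rt; streptavidin donor beads 40 µg/mL, 1 h rt.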

Rattus norvegicus [3] = assay: Reduction in total cholesterol level in Crl:CD(SD) rat at 50 mg/kg/day, po daily via gavage for 14 days measured on day 15 post last dose relative to control; format: functional; set-up: scale not given: the % may be the effect or the level left
Rattus norvegicus [4] = assay: Toxicity in Crl:CD(SD) rat assessed as decrease in proliferating erythroid cells at 50 mg/kg/day, po daily via gavage for 14 days measured on day 15 post last dose relative to control; format: organism-based; set-up: scale not given: the % may be the effect or the level left; settings: in vivo, 336 h
Rattus norvegicus [5] = assay: Toxicity in Crl:CD(SD) rat assessed as decrease in helper T cells at 50 mg/kg/day, po daily via gavage for 14 days measured on day 15 post last dose relative to control; format: organism-based; set-up: scale not given: the % may be the effect or the level left; settings: in vivo, 336 h
Rattus norvegicus [6] = assay: Toxicity in Crl:CD(SD) rat assessed as decrease in cytotoxic T cells at 50 mg/kg/day, po daily via gavage for 14 days measured on day 15 post last dose relative to control; format: organism-based; set-up: scale not given: the % may be the effect or the level left; settings: in vivo, 336 h
Rattus norvegicus [7] = assay: Toxicity in Crl:CD(SD) rat assessed as single cell necrosis in crypt cells in ileum at 50 mg/kg/day, po daily via gavage for 14 days measured on day 15 post last dose; format: organism-based; settings: in vivo, 336 h
[8] = Total Cmax in Crl:CD(SD) rat at 15 mg/kg/day, po daily via gavage for 14 days measured on day 14 post last dose up to 24 hrs; format: ADME, organism-based; set-up: dose 15 mg/kg/day, route oral; settings: in vivo

O=C(c1ccc(-n2nnc3cccnc32)cc1)N(c1ncccc1Cl)[C@@H]1CCCNC1 gave an IC50 (IEC-6) of over 20 µM, a microsomal CLint [1] of 18.2 µL/min/mg and a fraction unbound [2] of 0.2. For the same molecule, the IC50 (80S Ribosome) was 0.82 µM, the Activity (Rattus norvegicus [3]) was 30% and the Activity (Rattus norvegicus [4]) was 32.9%. The Activity (Rattus norvegicus [5]) was 54%, the Activity (Rattus norvegicus [6]) was 54.5% and the Activity (Rattus norvegicus [7]) was “Toxic”. It also gave a Cmax [8] of 1640 ng/mL.
